Results pooled from the literature.
Protocols differ between the studies behind these lines.
UGT2B7: UDP-glucuronosyltransferase 2B7 (UGT2B7, Homo sapiens, UniProt P16662)

SMILES | target or system | assay | test system | setting | measurement | result
CCOC(=O)CC1SC(=NN=Cc2ccc(O)c(OC)c2)NC1=O (stereo not drawn) | LLC-MK2 | cell growth or viability, MTT |  | 96 h, pH 7.2 | CC50 | 545 µM
CC1(C)CC[C@]2(C)CC[C@]3(C)[C@H]4CC=C5[C@@H](CC[C@H](O)C5(C)C)[C@]4(C)CC[C@@]3(C)[C@@H]2C1 | RD | cell growth or viability, WST-1 |  |  | IC50 | 79.8 µM
CCOC(=O)CC1SC(=NN=Cc2cccc(Br)c2)NC1=O (stereo not drawn) | LLC-MK2 | cell growth or viability, MTT |  | 96 h, pH 7.2 | CC50 | 446 µM
C/C=C(/C)C(=O)O[C@@H]1[C@H](OC(C)=O)c2c(ccc3ccc(=O)oc23)OC1(C)C | RD | cell growth or viability, WST-1 |  |  | IC50 | 44.4 µM
CCOC(=O)CC1SC(=NN=Cc2ccc(OC)cc2)NC1=O (stereo not drawn) | LLC-MK2 | cell growth or viability, MTT |  | 96 h, pH 7.2 | CC50 | 399 µM
CC(C)n1cc(C#N)c2cc(-n3cc(C(=O)O)cn3)ccc21 |  |  | human, plasma | oral, 200 mg, single dose, fasted, healthy volunteers | Tmax | 2.7 h
CCOC(=O)CC1SC(=NN=Cc2ccccc2OC)NC1=O (stereo not drawn) | LLC-MK2 | cell growth or viability, MTT |  | 96 h, pH 7.2 | CC50 | 539 µM
CC(=O)O[C@@H]1c2c(ccc3ccc(=O)oc23)OC(C)(C)[C@@H]1OC(=O)C1(C)OC1C (stereo partly drawn) | RD | cell growth or viability, WST-1 |  |  | IC50 | 42.8 µM
C[C@H](O)c1cc(C(=O)N[C@@H](C)Cn2ccc(-c3ccc(C#N)c(Cl)c3)n2)n[nH]1 | UGT2B7 | enzyme activity, inhibitor | human, liver microsomes |  | IC50 | > 100 µM
C=C1CCC2C(C)(CO)C(=O)CCC2(C)C1CCC1=CCOC1=O (stereo not drawn) | UGT2B7 | enzyme activity, inhibitor |  | 100 µM | inhibition | 94%
COc1cccc(OC)c1-c1cc(C(=O)NC2(C(=O)O)C3CC4CC(C3)CC2C4)nn1-c1ccc(C(=O)N(C)CCCN(C)CCCN(C)C(=O)CN2CCN(CC(=O)[O-])CCN(CC(=O)[O-])CCN(CC(=O)[O-])CC2)cc1C(C)C.[177Lu+3] (stereo not drawn) | HT-29 |  | liver | intravenous, 4 h, tumour-bearing | tracer uptake | 3.1 %ID/g
COc1cc(OC)cc(N(CCNC(C)C)c2ccc3ncc(-c4cnn(C)c4)nc3c2)c1 | LLC-PK1 |  | Caco-2 |  | Papp | 19.8 ×10⁻⁶ cm/s
CCOC(=O)CC1SC(=NN=Cc2ccccc2Cl)NC1=O (stereo not drawn) | LLC-MK2 | cell growth or viability, MTT |  | 96 h, pH 7.2 | CC50 | 229 µM
C=C1CC[C@@H]2[C@](C)(CO)[C@H](O)CC[C@@]2(C)[C@@H]1C/C=C1/C(=O)OC[C@H]1O | UGT2B7 | enzyme activity, inhibitor |  | 100 µM, pH 7.4 | inhibition | 94%
C[C@@H](Nc1cc(F)cc(F)c1)c1cc(C(=O)N(C)C)cc2c(=O)cc(N3CCOCC3)oc12 |  |  | human, plasma | oral, 30 mg, patients | Tmax | 1.53 h
